Measured values taken from ChEMBL document CHEMBL1240389, “In vitro and in vivo activities of the novel anticytomegalovirus compound AIC246” (Antimicrob Agents Chemother, 2010).
pEC50: −log10 of the molar value. Activity calls are given as the source filed them. The rule behind the calls is not given here.

Assays:
Human betaherpesvirus 5 [1] = test: Antiviral activity against human cytomegalovirus infected in NHDF after 7 days by GFP-based fluorescent reduction assay; assay type: functional, organism-based; conditions: Human betaherpesvirus 5, NHDF, 168 h
Summary of the method: (§1)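 Fibroblasts of the stated type (1.5 × 10⁴/well) infected with GFP-expressing recombinant AD169 (HCMV-GFP MOI 0.1 or RV-HG MOI 0.2 to 0.5). After adsorption the inoculum was replaced, with 3-fold serial compound dilutions at least in duplicate, and 7 days at 37°C. GFP units were read by CCD camera in PBS. EC₅₀ was derived from GFPU reduction versus untreated infected wells; at least triplicate runs.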

Human betaherpesvirus 5 [2] = test: Antiviral activity against human cytomegalovirus infected in HEL299 cells after 7 days by GFP-based fluorescent reduction assay; assay type: functional, organism-based; conditions: Human betaherpesvirus 5, HEL 299, 168 h; summary of the method: as §1
Human betaherpesvirus 5 [3] = test: Antiviral activity against 0.1 MOI human cytomegalovirus AD169 infected in NHDF after 7 days by GFP-based fluorescent reduction assay; assay type: functional, organism-based; conditions: Human betaherpesvirus 5, AD169, NHDF, 168 h
Summary of the method: (§2)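 NHDF cells (1.5 × 10⁴/well) infected with GFP-expressing HCMV AD169 at the stated MOI (range 0.003 to 1 tested). After adsorption the inoculum was replaced, and compound was added in 3-fold serial dilutions, each at least in duplicate. Cells were incubated 7 days at 37°C, then GFP units were read by CCD camera in PBS. EC₅₀ was taken as the % GFPU reduction versus no-drug control. At least triplicate experiments.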

Human betaherpesvirus 5 [4] = test: Antiviral activity against human cytomegalovirus Davis infected in NHDF assessed as inhibition of virus-induced cytopathic effect after 6 to 7 days by giemsa staining; assay type: functional, organism-based; conditions: Human betaherpesvirus 5, Davis
Summary of the method: (§3)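 NHDF cells (1 × 10⁴/well) mixed with cell-free virus (MOI 0.03) or with infected-cell suspension (MOI 0.001 to 0.002). Compound was added from DMSO stocks in 2-fold serial dilutions, final 250 to 0.00005 μM, in duplicates. Plates were incubated 6 to 7 days at 37°C or until 100% CPE in virus control, then fixed and stained with Giemsa/formalin and scored microscopically. EC₅₀ is 50% CPE inhibition versus untreated infected control.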

[5] = test system: Human herpesvirus 5 strain AD169; test: Antiviral activity against ganciclovir-resistant human cytomegalovirus AD169 UL97 M460I infected in NHDF assessed as inhibition of virus-induced cytopathic effect after 6 to 7 days by giemsa staining; assay type: functional, organism-based; conditions: Human betaherpesvirus 5, UL97 M460I; summary of the method: as §3
Human betaherpesvirus 5 [6] = test: Antiviral activity against 1 MOI human cytomegalovirus AD169 infected in NHDF after 7 days by GFP-based fluorescent reduction assay; assay type: functional, organism-based; conditions: Human betaherpesvirus 5, AD169, NHDF, 168 h
Summary of the method: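 NHDF cells (1.5 × 10⁴/well) infected with GFP-expressing HCMV AD169 at increasing MOI (0.003 to 1); after adsorption inoculum replaced, compound added in serial 3-fold dilutions, at least duplicate. 7 days at 37°C, medium swapped for PBS, GFP units read by CCD camera. EC₅₀ = 50% GFPU reduction versus no-drug virus control by nonlinear regression; at least triplicate experiments.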

Human betaherpesvirus 5 [7] = test: Antiviral activity against human cytomegalovirus isolate E16415S infected in NHDF assessed as inhibition of virus-induced cytopathic effect after 6 to 7 days by giemsa staining; assay type: functional, organism-based; conditions: Human betaherpesvirus 5, isolate E16415S
Summary of the method: (§4)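 Cell-associated virus (infected NHDF cells) used as inoculum, at MOI 0.001 to 0.002, mixed with uninfected NHDF (1 × 10⁴ to 3 × 10⁴ cells/well). Compound was added in 2-fold serial dilutions, final 250 to 0.00005 μM, in duplicates. Incubation was 6 to 7 days at 37°C, followed by Giemsa/formalin staining and visual CPE scoring. EC₅₀ is 50% CPE inhibition versus untreated infected control; at least two independent experiments.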

Human betaherpesvirus 5 [8] = test: Antiviral activity against human cytomegalovirus AD169 infected in NHDF assessed as inhibition of virus-induced cytopathic effect after 6 to 7 days by giemsa staining; assay type: functional, organism-based; conditions: Human betaherpesvirus 5, AD169, NHDF; summary of the method: as §3
Human betaherpesvirus 5 [9] = test: Antiviral activity against ganciclovir-resistant human cytomegalovirus isolate E17251S infected in NHDF assessed as inhibition of virus-induced cytopathic effect after 6 to 7 days by giemsa staining; assay type: functional, organism-based; conditions: Human betaherpesvirus 5, isolate E17251S; summary of the method: as §4
Human betaherpesvirus 5 [10] = test: Antiviral activity against human cytomegalovirus AD169 infected in NHDF assessed as inhibition of virus replication at 20 uM after 96 hrs by fluorescence assay; assay type: functional, organism-based
Human betaherpesvirus 5 [11] = test: Antiviral activity against human cytomegalovirus infected in human HS27 cells after 7 days by GFP-based fluorescent reduction assay; assay type: functional, organism-based; conditions: Human betaherpesvirus 5, HS27, 168 h
Summary of the method: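 GFP reduction assay run in HS27 foreskin fibroblasts instead of NHDF, infected with AD169-GFP; compounds in 3-fold serial dilutions, 7 days at 37°C, GFP units read by camera-based fluorescence detector after PBS exchange. EC50 from % GFPU reduction versus drug-free infected control; at least triplicate experiments.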

Human betaherpesvirus 5 [12] = test: Antiviral activity against human cytomegalovirus AD169 infected in NHDF at 10 times EC50 treated postinfection and measured after 7 days by GFP-based fluorescent reduction assay
Human betaherpesvirus 5 [13] = test: Antiviral activity against 0.03 MOI human cytomegalovirus AD169 infected in NHDF after 7 days by GFP-based fluorescent reduction assay; assay type: functional, organism-based; conditions: Human betaherpesvirus 5, AD169, NHDF, 168 h; summary of the method: as §2
Human betaherpesvirus 5 [14] = test: Antiviral activity against 0.003 MOI human cytomegalovirus AD169 infected in NHDF after 7 days by GFP-based fluorescent reduction assay; assay type: functional, organism-based; conditions: Human betaherpesvirus 5, AD169, NHDF, 168 h; summary of the method: as §2
Human betaherpesvirus 5 [15] = test: Antiviral activity against human cytomegalovirus AD169 infected in NHDF at 20 uM treated after 33 hrs postinfection measured after 7 days by GFP-based fluorescent reduction assay; assay type: functional, organism-based
Human betaherpesvirus 5 [16] = test: Antiviral activity against 0.01 MOI human cytomegalovirus AD169 infected in NHDF after 7 days by GFP-based fluorescent reduction assay; conditions: Human betaherpesvirus 5, AD169, NHDF, 168 h
Human betaherpesvirus 5 [17] = test: Antiviral activity against human cytomegalovirus AD169 infected in NHDF assessed as inhibition of virus replication at 50 nM measured after 24 to 72 hrs of compound wash by fluorescence assay; assay type: functional, organism-based
Human betaherpesvirus 5 [18] = test: Antiviral activity against 0.3 MOI human cytomegalovirus AD169 infected in NHDF after 7 days by GFP-based fluorescent reduction assay; assay type: functional, organism-based; conditions: Human betaherpesvirus 5, AD169, NHDF, 168 h; summary of the method: as §2
Human betaherpesvirus 5 [19] = test: Antiviral activity against human cytomegalovirus infected in NHLF after 7 days by GFP-based fluorescent reduction assay; assay type: functional, organism-based; conditions: Human betaherpesvirus 5, 168 h; summary of the method: as §1
Human betaherpesvirus 5 [20] = test: Antiviral activity against human cytomegalovirus AD169 infected in NHDF after 7 days by GFP-based fluorescent reduction assay; assay type: functional, organism-based; conditions: Human betaherpesvirus 5, AD169, NHDF, 168 h
Summary of the method: (§5)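 Incubated 7 days at 37°C, medium swapped for PBS, GFP units read by CCD-camera fluorescence imager. EC50/EC90 from % GFPU reduction versus untreated infected wells by nonlinear regression; at least triplicate experiments.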

Human betaherpesvirus 5 [21] = test: Antiviral activity against ganciclovir-resistant human cytomegalovirus isolate 1947R infected in NHDF assessed as inhibition of virus-induced cytopathic effect after 6 to 7 days by giemsa staining; assay type: functional, organism-based; conditions: Human betaherpesvirus 5, isolate 1947R; summary of the method: as §4
Human betaherpesvirus 5 [22] = test: Antiviral activity against human cytomegalovirus isolate 472 infected in NHDF assessed as inhibition of virus-induced cytopathic effect after 6 to 7 days by giemsa staining; assay type: functional, organism-based; conditions: Human betaherpesvirus 5, isolate 472, NHDF; summary of the method: as §3
Human betaherpesvirus 5 [23] = test: Antiviral activity against human cytomegalovirus RV-HG infected in NHDF after 7 days by GFP-based fluorescent reduction assay; assay type: functional, organism-based; conditions: Human betaherpesvirus 5, RV-HG, 168 h; summary of the method: as §5
Human betaherpesvirus 5 [24] = test: Antiviral activity against human cytomegalovirus Davis xenograft mouse model assessed as reduction of viral load administered via oral gavage QD for 9 days measured post last dose; assay type: functional; conditions: Human betaherpesvirus 5, Davis, 216 h
Summary of the method: (§6)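 NOD SCID mice (18 to 25 g) implanted subcutaneously (dorsoscapular) with Gelfoam sponges seeded with 1 × 10⁶ NHDF cells infected with strain Davis (MOI 0.03), bFGF-treated. From 4 h post-transplant, dosed orally by gavage once daily for 9 days in 2% DMSO/0.5% methylcellulose-PBS, 10 ml/kg. Implants then collagenase-digested; recovered cells titrated by plaque assay on NHDF (PFU/ml).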

Human betaherpesvirus 5 [25] = test: Antiviral activity against human cytomegalovirus AD169 infected in NHDF assessed as inhibition of virus replication at 50 nM after 96 hrs by fluorescence assay; assay type: functional, organism-based
Human betaherpesvirus 5 [26] = test: Antiviral activity against human cytomegalovirus AD169 infected in NHDF at 50 nM treated after 57 hrs postinfection measured after 7 days by GFP-based fluorescent reduction assay; assay type: functional, organism-based
Human betaherpesvirus 5 [27] = test: Antiviral activity against human cytomegalovirus isolate La infected in NHDF assessed as inhibition of virus-induced cytopathic effect after 6 to 7 days by giemsa staining; assay type: functional, organism-based; conditions: Human betaherpesvirus 5, isolate La; summary of the method: as §3
Human betaherpesvirus 5 [28] = test: Antiviral activity against human cytomegalovirus infected in human fibroblast assessed as decrease in infectious foci size at 50 nM after 5 days by DAPI staining; assay type: functional, organism-based
Summary of the method: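 Late-stage infected fibroblasts (strictly cell-associated clinical isolate) cocultured with excess uninfected fibroblasts for 5 days with or without 50 nM drug. Methanol-fixed; IE antigen detected by indirect immunofluorescence (mAb E13, Cy3 secondary), nuclei DAPI-counterstained. Quadruplicate; mean infected cells per focus counted.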

Human betaherpesvirus 5 [29] = test: Antiviral activity against human cytomegalovirus isolate Ba infected in NHDF assessed as inhibition of virus-induced cytopathic effect after 6 to 7 days by giemsa staining; assay type: functional, organism-based; conditions: Human betaherpesvirus 5, isolate Ba; summary of the method: as §3
Human betaherpesvirus 5 [30] = test: Antiviral activity against human cytomegalovirus isolate Se infected in NHDF assessed as inhibition of virus-induced cytopathic effect after 6 to 7 days by giemsa staining; assay type: functional, organism-based; conditions: Human betaherpesvirus 5, isolate Se; summary of the method: as §3
Human betaherpesvirus 5 [31] = test: Antiviral activity against human cytomegalovirus infected in human MRC5 cells after 7 days by GFP-based fluorescent reduction assay; assay type: functional, organism-based; conditions: Human betaherpesvirus 5, MRC5, 168 h
Summary of the method: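 MRC5 fibroblasts (1.5 × 10⁴/well) infected with GFP-expressing HCMV AD169; inoculum removed after adsorption, compound in serial 3-fold dilutions, at least duplicate. 7 days at 37°C, then PBS and GFP units read by CCD camera. EC₅₀ = 50% GFPU reduction versus no-drug virus control by nonlinear regression; mean ± SD of independent experiments.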

Human betaherpesvirus 5 [32] = test: Antiviral activity against human cytomegalovirus Davis xenograft mouse model assessed as reduction of viral load at 10 to 100 mg/kg, po QD for 9 days measured post last dose; assay type: functional, organism-based; summary of the method: as §6

SMILES	pEC50 (Human betaherpesvirus 5 [1])	pEC50 (Human betaherpesvirus 5 [2])	pEC50 (Human betaherpesvirus 5 [3])	pEC50 (Human betaherpesvirus 5 [4])	pEC50 [5]	pEC50 (Human betaherpesvirus 5 [6])	pEC50 (Human betaherpesvirus 5 [7])	pEC50 (Human betaherpesvirus 5 [8])	pEC50 (Human betaherpesvirus 5 [9])	pEC50 (Human betaherpesvirus 5 [11])	Activity (Human betaherpesvirus 5 [12])	pEC50 (Human betaherpesvirus 5 [13])	pEC50 (Human betaherpesvirus 5 [14])	pEC50 (Human betaherpesvirus 5 [16])	Activity (Human betaherpesvirus 5 [17])	pEC50 (Human betaherpesvirus 5 [18])	pEC50 (Human betaherpesvirus 5 [19])	pEC50 (Human betaherpesvirus 5 [20])	EC90 (Human betaherpesvirus 5 [20]) [nM]	pEC50 (Human betaherpesvirus 5 [21])	further results
Nc1nc2c(ncn2COC(CO)CO)c(=O)[nH]1 [GANCICLOVIR]	5.72	5.62	5.66	5.57	4.92	5.28	5.96	5.37	4.85	6.49	Active	5.76	6.00	6.17	Active	5.19	5.68	5.76	10700	4.82	Activity (Human betaherpesvirus 5 [10]): Active; Activity (Human betaherpesvirus 5 [15]): Active; pEC50 (Human betaherpesvirus 5 [22]): 5.30; pEC50 (Human betaherpesvirus 5 [23]): 5.63; EC90 (Human betaherpesvirus 5 [23]): 18300 nM
COc1cccc(N2CCN(C3=Nc4c(F)cccc4[C@H](CC(=O)O)N3c3cc(C(F)(F)F)ccc3OC)CC2)c1 [LETERMOVIR]	8.46	8.46	8.47	8.40	8.41	8.38	8.59	8.30	8.21	8.25	Active	8.54	8.89	8.82	Active	8.44	8.30	8.42	5.1	8.64	ED50 (Human betaherpesvirus 5 [24]): 3 mg/kg/day; ED90 (Human betaherpesvirus 5 [24]): 8 mg/kg/day; Activity (Human betaherpesvirus 5 [25]): Active; Activity (Human betaherpesvirus 5 [26]): inactive; pEC50 (Human betaherpesvirus 5 [27]): 8.47; Activity (Human betaherpesvirus 5 [28]): Active; pEC50 (Human betaherpesvirus 5 [29]): 8.24; pEC50 (Human betaherpesvirus 5 [30]): 8.51; pEC50 (Human betaherpesvirus 5 [31]): 8.35; inhibition (Human betaherpesvirus 5 [32]): Active; pEC50 (Human betaherpesvirus 5 [22]): 8.74; pEC50 (Human betaherpesvirus 5 [23]): 8.31; EC90 (Human betaherpesvirus 5 [23]): 7.1 nM
CC(C)[C@H](N)C(=O)OCC(CO)OCn1cnc2c(=O)[nH]c(N)nc21 (stereo partly specified) [VALGANCICLOVIR]	–	–	–	–	–	–	–	–	–	–	–	–	–	–	–	–	–	–	–	–	ED50 (Human betaherpesvirus 5 [24]): 16 mg/kg/day; ED90 (Human betaherpesvirus 5 [24]): > 100 mg/kg/day; inhibition (Human betaherpesvirus 5 [32]): Active
